From PMC4160070 (Journal of clinical pharmacology, 2014)
Where two headings read alike, the source gives them in different places. Blank lines part the entries; values can stand above or below the compound they belong to.

Experiments:
[1] = dog, in vivo; cited from earlier work
[2] = human, in vivo, inhaled or intranasal
healthy male subjects [3] = conditions: in vivo
[4] = rat, in vivo; cited from earlier work
healthy male subjects [5] = conditions: in vivo; remark: listed apart in the source
healthy male subjects [6] = conditions: in vivo; remark: listed apart in the source
dog = conditions: in vivo
[7] = Properties of the reconstituted AP301 solution; assay type: physicochemical; conditions: AP301 25 mg/mL, lyophilized powder reconstituted in water for injection
animal models = conditions: various animal models; cited from earlier work
[8] = test system: ENaC in primary type II alveolar epithelial cells; conditions: rat AEC type II cells, cited from earlier work
[9] = test system: ENaC in primary type II alveolar epithelial cells; conditions: dog AEC type II cells, cited from earlier work
ENaC = conditions: cell-based studies; no reference given; cited from earlier work
Aerosol characterization = assay type: physicochemical
Outline: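 Test compound supplied as lyophilized powder, reconstituted in water for injection to 25 mg/mL. The solution was aerosolized with an Aeroneb Solo vibrating-mesh nebulizer driven by an Aeroneb Pro-X controller. Particle distribution was measured by Next Generation Impactor at 15 L/min and by laser diffraction. Read-outs were fine particle fraction and average droplet size.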

[10] = mouse, in vivo; cited from earlier work
healthy male subjects [11] = conditions: in vivo; remark: listed apart in the source
healthy male subjects [12] = conditions: in vivo; remark: listed apart in the source
healthy male subjects [13] = conditions: in vivo; remark: listed apart in the source
[14] = test system: acute lung injury (ALI) in anaesthetized domestic pigs; conditions: pigs with ALI, single nebulization of 1.0 mg/kg, observation 5 hours; cited from earlier work
[15] = in vivo
[16] = test system: ENaC in primary type II alveolar epithelial cells; conditions: pig AEC type II cells, cited from earlier work
[17] = whole cell patch clamp, in the presence of AP301
[18] = 25 mg/mL solution, Aeroneb Solo nebulizer, laser diffraction, Apeptico Research Report, data on file

Tmax [2]: ~5 min
AUC(0-t) ([2]; 12 mg): 0.0333 ng·h/mL
Cmax ([2]; 12 mg): 0.4 ± 0.6 ng/mL
Tmax ([2]; 12 mg): 5 min
AUC(0-t) ([2]; 30 mg): 0.0183 ng·h/mL
Cmax ([2]; 30 mg): 0.3 ± 0.6 ng/mL
AUC(0-t) ([2]; 60 mg): 0.93 ng·h/mL
Cmax ([2]; 60 mg): 2.2 ± 1.4 ng/mL
Tmax ([2]; 60 mg): 5 min
AUC(0-t) ([2]; 90 mg): 0.758 ng·h/mL
Cmax ([2]; 90 mg): 2.4 ± 2.1 ng/mL
AUC(0-t) ([2]; 120 mg): 0.877 ng·h/mL
Cmax ([2]; 120 mg): 2.2 ± 1.8 ng/mL
Tmax ([2]; 120 mg): 2.5 min
content of eNO versus baseline and pooled placebo (healthy male subjects [5]): did not change
subjects with post-dose FEV1 decline of ≥15% from baseline (healthy male subjects [6]): only a single subject
maximum recommended starting dose (MRSD) (dog): 0.1 mg/kg BW
osmolarity of the solution [7]: 23 mosmol/L
pH of the solution [7]: 4.40
viscosity of the solution [7]: 1.07 mPa s
average droplet size (Aerosol characterization; [18]): 3.3 μm
mean fine particle fraction (FPF) (Aerosol characterization; [18]): about 60%
FPF as determined by NGI (Aerosol characterization; Next Generation Impactor at 15 L/min): 60%
maximum exposure values (Cmax) at mean dose-cohort level [15]: exceeding 2.0 ng/mL
mean Cmax values in the highest dose groups [15]: < 2.5 ng/mL
median tmax values across dose groups [15]: 0 to 0.083 h
SMILES: C[C@@H]1NC(=O)CNC(=O)[C@H](CCC(=O)O)NC(=O)[C@@H]2CCCN2C(=O)[C@H]([C@@H](C)O)NC(=O)[C@H](CCC(=O)O)NC(=O)[C@H](CCCNC(=N)N)NC(=O)[C@H](CCC(N)=O)NC(=O)CNC(=O)[C@@H](N)CSSC[C@@H](C(=O)O)NC(=O)[C@H](Cc2ccc(O)cc2)NC(=O)[C@H](Cc2c[nH]c3ccccc23)NC(=O)[C@@H]2CCCN2C(=O)[C@H](CCCCN)NC(=O)[C@H](C)NC(=O)[C@H](CCC(=O)O)NC1=O [AP301]
absorption from the pulmonary compartment into the systemic circulation [1]: hardly absorbed
number of AEs considered related to AP301 inhalation (healthy male subjects [3]): 7
overall frequency of AEs in subjects randomized to AP301 (healthy male subjects [3]): 25%
absorption from the pulmonary compartment into the systemic circulation [4]: hardly absorbed
FEV1 declines of ≥20% from baseline (healthy male subjects [6]): no FEV1 declines of ≥20% from baseline were noted in any subject
effects on airway caliber or vital capacity (FVC, FEV1) (healthy male subjects [6]): absence of relevant dose-dependent effects
effective pharmacological dose range (animal models): 0.5–1.0 mg/kg BW
increase of amiloride-sensitive Na+ currents (via ENaC) versus baseline [8, 17]: about 9 fold
increase of amiloride-sensitive Na+ currents (via ENaC) versus baseline [9, 17]: ~13 fold
concentration range in which ENaC activation was dose-dependent (ENaC): 5 to 100 nM
absorption from the pulmonary compartment into the systemic circulation [10]: hardly absorbed
effects on vital signs (SBP, DBP, HR) (healthy male subjects [11]): no clinically meaningful dose-or time-dependent effects
QTc value (healthy male subjects [12]): ≤ 450 milliseconds
changes in ECG outcome variables (healthy male subjects [12]): no clinically meaningful or remarkable dose-or time-dependent changes
changes in safety laboratory variables (healthy male subjects [13]): No clinically meaningful or remarkable dose-or time-dependent changes
oxygenation (PaO2/FiO2) [14]: significant improvement
pulmonary shunt fraction (Qs/Qt) [14]: reduction
increase of amiloride-sensitive Na+ currents (via ENaC) versus baseline [16, 17]: ~16 fold

SMILES: N=C(N)NC(=O)c1nc(Cl)c(N)nc1N [amiloride, reference compound]
effect on the AP301-induced increase of Na+ current [8]: could be inhibited
effect on the AP301-induced increase of Na+ current [9]: could be inhibited
effect on the AP301-induced increase of Na+ current [16]: could be inhibited
